Experiments:
[1] = rat, microsomes, 0.75 h, 1 µM
[2] = Intrinsic clearance in dog hepatocytes […] at 2 uM measured after 15 to 120 mins by LC-MS analysis; type: ADME, cell-based, Canis lupus familiaris, Hepatocyte; conditions: time 15-120 min
How it was run: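 Hepatocytes at 2×10^6 viable cells/mL, mixed with an equal volume of 2 μM compound in KHB buffer. Incubated at 37 °C and quenched with ACN at 0, 15, 30, 60 and 120 min. Analysed by LC/MS, with percent remaining from peak area ratio to internal standard against 0 min. Half-life from a single-phase exponential fit.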

[3] = Permeability across basolateral to apical side in human Caco-2 cells at 10 uM measured after 90 mins by LC-MS/MS analysis; type: ADME, cell-based
How it was run: (§1)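 Caco-2 monolayers grown 21–28 days on polycarbonate filter inserts, with TEER and Lucifer Yellow checked before and after. Compound at 10 μM in HBSS with 25 mM HEPES, pH 7.4. Run A→B and B→A at 37 °C for 90 min. Receiver and donor samples quantified by LC-MS/MS.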

[4] = Permeability across apical to basolateral side in human Caco-2 cells at 10 uM measured after 90 mins by LC-MS/MS analysis; type: ADME, cell-based
How it was run: as §1

[5] = human, microsomes, 0.75 h, 1 µM

SMILES	CLH [1] [mL/min]	also measured
O=C(Cc1cccc(OC(F)(F)F)c1)Nc1ccc(CCCCc2nnc(NC(=O)Cc3ccccn3)s2)nn1	203	–
O=C(Cc1cccc(OC(F)(F)F)c1)Nc1ccc(CCCCn2cc(C(=O)NCc3ccccn3)nn2)nn1	162	–
CNC(=O)c1cn(C[C@H](F)CCc2ccc(NC(=O)Cc3cc(-c4cccc(OC(F)(F)F)c4)ccn3)nn2)nn1	–	CLint [2]: 12 mL/min/kg; permeability [3]: 21 10^-6 cm/s; permeability [4]: 5.8 10^-6 cm/s
O=C(Cc1ccccc1)Nc1ccc(CCCCn2cc(C(=O)NCc3ccccc3)nn2)nn1	128	–
CNC(=O)c1cn(C[C@H](F)CCc2ccc(NC(=O)Cc3cc(C(F)(F)F)ccn3)nn2)nn1	–	CLH [5]: 0.2 mL/min
O=C(Cc1ccccn1)Nc1ccc(CCCCn2cc(C(=O)NCc3cccc(OC(F)(F)F)c3)nn2)nn1	283	–
